Tests used:
Format in all cases: in vivo, human
[1] = Plasma avexitide pharmacokinetics at end of each 14-day treatment period
In short: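 Plasma for drug concentration was drawn at the end of each 14-day SC regimen (30 mg every 12 h; 60 mg each morning) on days 29 and 43. Sampling times were −90, 0, 60, 180 and 330 min […], with the trough taken immediately before the −90 min dose. C0, Cmax and AUC0-t were summarised descriptively.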

[2] = system: patients with postbariatric hypoglycemia (PBH); experiment: Safety: treatment-emergent adverse events, laboratory and physical findings
[3] = system: patients with postbariatric hypoglycemia (PBH); experiment: Outpatient hypoglycemia captured by SMBG/eDiary; settings: for Rate of Level 2 hypoglycemia, mean value (SD): SMBG <54 mg/dL; for Rate of Level 2 hypoglycemia, mean value (SD) / Rate of Level 1 hypoglycemia, mean value (SD): episodes normalized to 14 days, N = 17; for Rate of Level 1 hypoglycemia, mean value (SD): SMBG <70 mg/dL
In short: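 Outpatients logged each hypoglycaemic episode in an eDiary, using a glucometer (SMBG) over each 14-day period. Entries were symptoms, lowest SMBG, treatment, need for assistance, and postprandial or not. Levels were defined as Level 1 SMBG <70 mg/dL, Level 2 <54 mg/dL, and Level 3 needing another person's assistance. Rate was distinct episodes divided by days, normalised to 14 days. Placebo-adjusted LS means came from a mixed-effect model.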

[4] = system: patients with postbariatric hypoglycemia (PBH); experiment: Outpatient blinded continuous glucose monitoring; settings: for No. events <54 mg/dL 8 AM-12 AM, mean value (SD) / No. events <54 mg/dL 12 AM-8 AM, mean value (SD): CGM, sustained at least 15 minutes, normalized to 14 days; for No. events <54 mg/dL 8 AM-12 AM, mean value (SD) / No. events <54 mg/dL 12 AM-8 AM, mean value (SD) / % Time <54 mg/dL 8 AM-12 AM, mean value (SD) / % Time >250 mg/dL 24 hours, mean value (SD): N = 17; for % Time <54 mg/dL 8 AM-12 AM, mean value (SD) / % Time >250 mg/dL 24 hours, mean value (SD): percentage of CGM values
In short: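 Blinded CGM was worn at home through three 14-day periods (placebo, then SC test compound 30 mg twice daily or 60 mg once daily), with two injections daily for blinding. Read-outs were % CGM values <54 mg/dL (8 am–12 am or 12 am–8 am) or >250 mg/dL, normalised to 14 days. LS means were placebo-adjusted by mixed-effect model (treatment, sequence, period fixed; subject within sequence random).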

[5] = system: patients with postbariatric hypoglycemia (PBH); experiment: Mixed-meal tolerance testing; settings: for GLP-1, AUC(0–180), mean value (SD) / Glucagon, AUC(0–180), mean value (SD) / Glucose, AUC(0–180), mean value (SD) / GLP-1, fasting, mean value (SD) / GLP-1, peak, mean value (SD) / Glucagon, fasting, mean value (SD) / Glucagon, peak, mean value (SD) / Glucose, AUC(peak:nadir), mean value (SD) / Glucose, fasting, mean value (SD) / Glucose, peak, mean value (SD) / Insulin, fasting, mean value (SD) / Glucose, nadir (primary endpoint), mean value (SD) / Insulin, peak (secondary endpoint), mean value (SD): 14 days, N = 17; for GLP-1, AUC(0–180), mean value (SD) / Glucagon, AUC(0–180), mean value (SD) / Glucose, AUC(0–180), mean value (SD): 0 to 180 minutes; for Glucose, nadir (primary endpoint), mean value (SD): postprandial plasma, within 3 hours of MMTT; for Insulin, peak (secondary endpoint), mean value (SD): postprandial; for Participants requiring rescue during MMTT: vs 47% with placebo
In short: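 Crossover design: 18 female patients got SC placebo for 14 days, then the test compound at 30 mg every 12 h and 60 mg each morning for 14 days each, in random order. After an overnight fast, each period ended with a 180-min MMTT: 64 g carbohydrate drink over 10 min. Plasma glucose, insulin, C-peptide, GLP-1 and glucagon were sampled every 15 min. Rescue was IV dextrose (point-of-care glucose ≤50 mg/dL with neuroglycopenic symptoms, or ≤40 mg/dL).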

[6] = plasma, end of each 14-day treatment period, SC
[7] = avexitide 30 mg twice daily SC, MMTT
[8] = avexitide 30 mg twice daily, MMTT
[9] = avexitide 60 mg once daily SC, MMTT
[10] = avexitide 60 mg once daily, MMTT

## exendin (9-39) [Avexitide]
[1]; both dosing regimens
  Evidence of systemic plasma exposure: observed in all patients
[1]; [6]
  Mean (AUC0-t) exposure, higher for 60 mg once daily than 30 mg twice daily: 40%
  Peak (Cmax) exposure, higher for 60 mg once daily than 30 mg twice daily: 72%
[2]; avexitide 60 mg once daily
  Serious adverse event (presyncope), reported as unrelated to study drug and self-limited: 1
[2]; both dosing regimens
  Changes in vital signs, body weight, hematology or chemistry: No clinically significant changes
  Patient withdrawals: no patient withdrawals
  Treatment-related serious adverse events: no treatment-related serious adverse events
[2]; both dosing regimens, 28 days
  Tolerability: well tolerated
[3]; avexitide 30 mg twice daily
  Reduction of rate of SMBG <54 mg/dL (Level 2 hypoglycemia) compared with placebo: 40%
  Reduction of rate of SMBG <70 mg/dL (Level 1 hypoglycemia) compared with placebo: 30%
  Reduction of rate of severe hypoglycemia (Level 3) events: 23%
[3]; avexitide 30 mg twice daily SC
  Rate of Level 2 hypoglycemia, mean value (SD): 1.21 (1.65)
  Rate of Level 1 hypoglycemia, mean value (SD): 2.81 (2.13)
[3]; avexitide 60 mg once daily
  Reduction of rate of SMBG <54 mg/dL (Level 2 hypoglycemia) compared with placebo: 60%
  Reduction of rate of SMBG <70 mg/dL (Level 1 hypoglycemia) compared with placebo: 61%
  Reduction of rate of severe hypoglycemia (Level 3) events: 56%
[3]; avexitide 60 mg once daily SC
  Rate of Level 2 hypoglycemia, mean value (SD): 0.81 (0.88)
  Rate of Level 1 hypoglycemia, mean value (SD): 1.56 (1.27)
[4]; avexitide 30 mg twice daily SC
  No. events <54 mg/dL 8 AM-12 AM, mean value (SD): 2.82 (3.00)
  No. events <54 mg/dL 12 AM-8 AM, mean value (SD): 2.34 (3.03)
  % Time <54 mg/dL 8 AM-12 AM, mean value (SD): 0.99 (1.12) %
  % Time >250 mg/dL 24 hours, mean value (SD): 0.99 (1.34) %
[4]; avexitide 30 mg twice daily, blinded CGM
  Reduction of mean percent time with glucose <54 mg/dL: 50%
[4]; avexitide 60 mg once daily SC
  No. events <54 mg/dL 8 AM-12 AM, mean value (SD): 3.46 (2.48)
  No. events <54 mg/dL 12 AM-8 AM, mean value (SD): 3.56 (4.18)
  % Time <54 mg/dL 8 AM-12 AM, mean value (SD): 1.49 (1.70) %
  % Time >250 mg/dL 24 hours, mean value (SD): 0.85 (0.98) %
[4]; avexitide 60 mg once daily, blinded CGM
  Reduction of mean percent time with glucose <54 mg/dL: 24%
[4]; blinded CGM, across treatment groups
  Percent time with glucose >250 mg/dL: less than 1%
[5]; avexitide 30 mg twice daily
  Fewer participants requiring rescue during MMTT compared with placebo: 50%
  Participants requiring rescue during MMTT: 24%
[5]; [7]
  GLP-1, AUC(0–180), mean value (SD): 330.8 (140.5) h×mg/dL
  Glucagon, AUC(0–180), mean value (SD): 466.7 (131.2) h × mg/dL
  Glucose, AUC(0–180), mean value (SD): 320.0 (89.5) h × mg/dL
  GLP-1, fasting, mean value (SD): 12.7 (3.4) pg/mL
  GLP-1, peak, mean value (SD): 413.3 (193.6) pg/mL
  Glucagon, fasting, mean value (SD): 156.3 (0) pg/mL
  Glucagon, peak, mean value (SD): 196.7 (49.8) pg/mL
  Glucose, AUC(peak:nadir), mean value (SD): 192.3 (91.9) h × mg/dL
  Glucose, fasting, mean value (SD): 87.5 (6.0) mg/dL
  Glucose, peak, mean value (SD): 218.2 (45.2) mg/dL
  Insulin, fasting, mean value (SD): 4.5 (2.7) μIU/mL
  Insulin, peak (secondary endpoint), mean value (SD): 349.5 (156.9) μIU/mL
[5]; avexitide 30 mg twice daily SC
  Glucose, nadir (primary endpoint), mean value (SD): 57.1 (16.5) mg/dL
[5]; [8]
  AUC glucose concentrations higher than placebo: 12%
  Increase of mean plasma glucose nadir compared with placebo: 21%
  LS mean postprandial insulin peak lower than with placebo: 104.53 μIU/mL
  Reduction of peak insulin compared with placebo: 23%
[5]; avexitide 60 mg once daily
  Fewer participants requiring rescue during MMTT compared with placebo: 75%
  Participants requiring rescue during MMTT: 12%
[5]; [9]
  GLP-1, AUC(0–180), mean value (SD): 351.1 (127.5) h×mg/dL
  Glucagon, AUC(0–180), mean value (SD): 484.1 (96.7) h × mg/dL
  Glucose, AUC(0–180), mean value (SD): 338.1 (80.7) h × mg/dL
  GLP-1, fasting, mean value (SD): 12.7 (4.6) pg/mL
  GLP-1, peak, mean value (SD): 397.1 (150.2) pg/mL
  Glucagon, fasting, mean value (SD): 156.8 (2.2) pg/mL
  Glucagon, peak, mean value (SD): 182.9 (35.9) pg/mL
  Glucose, AUC(peak:nadir), mean value (SD): 204.6 (86.3) h × mg/dL
  Glucose, fasting, mean value (SD): 84.6 (4.2) mg/dL
  Glucose, peak, mean value (SD): 224.5 (47.3) mg/dL
  Insulin, fasting, mean value (SD): 4.1 (2.6) μIU/mL
  Insulin, peak (secondary endpoint), mean value (SD): 357.2 (190.9) μIU/mL
[5]; avexitide 60 mg once daily SC
  Glucose, nadir (primary endpoint), mean value (SD): 59.2 (16.1) mg/dL
[5]; [10]
  AUC glucose concentrations higher than placebo: 18%
  Increase of mean plasma glucose nadir compared with placebo: 26%
  LS mean postprandial insulin peak lower than with placebo: 96.29 μIU/mL
  Reduction of peak insulin compared with placebo: 21%
[5]; both avexitide treatment regimens, MMTT
  Postprandial concentrations of GLP-1 and glucagon relative to placebo: significantly higher
[5]; both dosing regimens, MMTT
  Influence on fasting insulin, GLP-1, or glucagon: no influence
